Assay results published in ChEMBL document CHEMBL1649139, “A novel gene, erm(41), confers inducible macrolide resistance to clinical isolates of Mycobacterium abscessus but is absent from Mycobacterium chelonae” (2009).
≈ marks a conversion by molar mass, not a printed value.

Key:
Format in all cases: functional
[1] = tested on: Mycobacteroides abscessus; assay: Antimicrobial activity against Mycobacterium abscessus isolate MC1448 at day 5 preincubated with 0.1 ug/ml erythromycin for 3 days by broth microdilution method
Procedure, shortened: (§1)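 Clarithromycin MIC by broth microdilution following CLSI guidelines. Before testing, organisms were preincubated for 3 days in medium alone or in clarithromycin or erythromycin (0.01–1 μg/ml), long enough for at least two generations judged by turbidity increase. MICs were read on day 3 and again on extended incubation out to day 14.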

[2] = tested on: Mycobacteroides abscessus; assay: Antimicrobial activity against Mycobacterium abscessus isolate MC1448 at day 14 preincubated with 0.1 ug/ml erythromycin for 3 days by broth microdilution method
Procedure, shortened: (§2)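 Clarithromycin MIC by CLSI-conforming broth microdilution. Before testing, cultures were preincubated for 3 days, either in medium alone or in clarithromycin or erythromycin (tested range 0.01–1 μg/ml). Preincubation ran for at least two generations, judged by turbidity increase. Plates were read on day 3 and on extended incubation at days 5 to 14.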

[3] = tested on: Mycobacteroides abscessus; assay: Antimicrobial activity against Mycobacterium abscessus isolate MC879-2 at day 14 preincubated with 0.1 ug/ml for 3 days by broth microdilution method
[4] = tested on: Mycobacteroides abscessus; assay: Antimicrobial activity against Mycobacterium abscessus isolate MC958 on day 14 by broth microdilution method; details: isolate MC958, 336 h
[5] = tested on: Mycolicibacterium smegmatis; assay: Antimicrobial activity against Mycobacterium smegmatis transformed with erm allele Mycobacterium abscessus isolate MC719 by broth microdilution method
[6] = tested on: Mycobacteroides abscessus; assay: Antimicrobial activity against Mycobacterium abscessus isolate MC958 at day 3 by broth microdilution method; details: isolate MC958, 72 h
Procedure, shortened: (§3)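 Clarithromycin MIC by broth microdilution following CLSI guidelines. Organisms were preincubated […], for 3 days before the assay. This allowed at least two generations, judged by the rise in turbidity. The MIC was read at the stated day, with incubation extended from day 3 to as long as 14 days.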

[7] = tested on: Mycobacteroides abscessus; assay: Antimicrobial activity against Mycobacterium abscessus isolate MC719 at day 3 by broth microdilution method; details: isolate MC719, 72 h; procedure, shortened: as §1
[8] = tested on: Mycobacteroides abscessus; assay: Antimicrobial activity against Mycobacterium abscessus isolate MC720 at day 3 by broth microdilution method; details: isolate MC720, 72 h; procedure, shortened: as §1
[9] = tested on: Mycobacteroides abscessus; assay: Antimicrobial activity against Mycobacterium abscessus isolate MC723 at day 3 by broth microdilution method; details: isolate MC723, 72 h; procedure, shortened: as §1
[10] = tested on: Mycobacteroides abscessus; assay: Antimicrobial activity against Mycobacterium abscessus isolate MC879 at day 9 by broth microdilution method; details: isolate MC879, 216 h; procedure, shortened: as §3
[11] = tested on: Mycobacteroides abscessus; assay: Antimicrobial activity against Mycobacterium abscessus isolate MC720 at day 9 by broth microdilution method; details: isolate MC720, 216 h; procedure, shortened: as §1
[12] = tested on: Mycobacteroides abscessus; assay: Antimicrobial activity against Mycobacterium abscessus isolate MC879 at day 14 by broth microdilution method; details: isolate MC879, 336 h; procedure, shortened: as §3
[13] = tested on: Mycobacteroides abscessus; assay: Antimicrobial activity against Mycobacterium abscessus isolate MC879 at day 3 preincubated with 0.1 ug/ml erythromycin for 3 days by broth microdilution method
Procedure, shortened: (§4)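 To test inducible resistance, cultures were preincubated for 3 days in clarithromycin or erythromycin, within 0.01–1 μg/ml. The period was set so cultures passed at least two generations, judged by turbidity increase. Clarithromycin MIC was then determined by CLSI-conforming broth microdilution and read on the stated day, from day 3 up to 14.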

[14] = tested on: Mycobacteroides abscessus; assay: Antimicrobial activity against Mycobacterium abscessus isolate MC719 at day 3 preincubated with 0.1 ug/ml erythromycin for 3 days by broth microdilution method; procedure, shortened: as §1
[15] = tested on: Mycobacteroides abscessus; assay: Antimicrobial activity against Mycobacterium abscessus isolate MC720 at day 3 preincubated with 0.1 ug/ml erythromycin for 3 days by broth microdilution method; procedure, shortened: as §1
[16] = tested on: Mycobacteroides abscessus; assay: Antimicrobial activity against Mycobacterium abscessus isolate MAB30 at day 5 by broth microdilution method; details: isolate MAB30, 120 h; procedure, shortened: as §2
[17] = tested on: Mycobacteroides abscessus; assay: Antimicrobial activity against Mycobacterium abscessus isolate MC1028 at day 5 by broth microdilution method; details: isolate MC1028, 120 h; procedure, shortened: as §2
[18] = tested on: Mycobacteroides abscessus; assay: Antimicrobial activity against Mycobacterium abscessus isolate MAB30 at day 9 by broth microdilution method; details: isolate MAB30, 216 h; procedure, shortened: as §2
[19] = tested on: Mycobacteroides abscessus; assay: Antimicrobial activity against Mycobacterium abscessus isolate MC1082 at day 9 by broth microdilution method; details: isolate MC1082, 216 h; procedure, shortened: as §2
[20] = tested on: Mycobacteroides abscessus; assay: Antimicrobial activity against Mycobacterium abscessus isolate MC1082 at day 14 by broth microdilution method; details: isolate MC1082, 336 h; procedure, shortened: as §2
[21] = tested on: Mycobacteroides abscessus; assay: Antimicrobial activity against Mycobacterium abscessus isolate MC1082 at day 5 preincubated with 0.1 ug/ml erythromycin for 3 days by broth microdilution method; procedure, shortened: as §2
[22] = tested on: Mycobacteroides abscessus; assay: Antimicrobial activity against Mycobacterium abscessus isolate MC1082 at day 14 preincubated with 0.1 ug/ml erythromycin for 3 days by broth microdilution method; procedure, shortened: as §2
[23] = tested on: Mycobacteroides abscessus; assay: Antimicrobial activity against Mycobacterium abscessus isolate MC1028 at day 3 preincubated with 0.1 ug/ml for 3 days by broth microdilution method; procedure, shortened: as §2
[24] = tested on: Mycobacteroides abscessus; assay: Antimicrobial activity against Mycobacterium abscessus isolate MC1028 at day 9 preincubated with 0.1 ug/ml for 3 days by broth microdilution method; procedure, shortened: as §2
[25] = tested on: Mycobacteroides abscessus; assay: Antimicrobial activity against Mycobacterium abscessus isolate MC879-2 at day 3 by broth microdilution method; details: isolate MC879-2, 72 h
[26] = tested on: Mycobacteroides abscessus; assay: Antimicrobial activity against Mycobacterium abscessus isolate MC1448 at day 3 by broth microdilution method; details: isolate MC1448, 72 h; procedure, shortened: as §2
[27] = tested on: Mycobacteroides abscessus; assay: Antimicrobial activity against Mycobacterium abscessus isolate MC1448 at day 5 by broth microdilution method; details: isolate MC1448, 120 h; procedure, shortened: as §1
[28] = tested on: Mycobacteroides abscessus; assay: Antimicrobial activity against Mycobacterium abscessus isolate MC879-2 at day 3 preincubated with 0.1 ug/ml erythromycin for 3 days by broth microdilution method
[29] = tested on: Mycobacteroides abscessus; assay: Antimicrobial activity against Mycobacterium abscessus isolate MC724 at day 14 preincubated with 0.1 ug/ml erythromycin for 3 days by broth microdilution method; procedure, shortened: as §1
[30] = tested on: Mycobacteroides abscessus; assay: Antimicrobial activity against Mycobacterium abscessus isolate MC724 at day 5 preincubated with 0.1 ug/ml for 3 days by broth microdilution method
Procedure, shortened: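 Clinical M. abscessus isolates were preincubated for 3 days, either in medium alone or in clarithromycin or erythromycin at 0.01 to 1 μg/ml, allowing at least two generations of growth judged by turbidity. The clarithromycin MIC was then determined by CLSI-conforming broth microdilution, with plates read on day 3 and on extended incubation (days 5 to 14).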

[31] = tested on: Mycobacteroides abscessus; assay: Antimicrobial activity against Mycobacterium abscessus isolate MC723 at day 7 preincubated with 0.1 ug/ml for 3 days by broth microdilution method; procedure, shortened: as §1
[32] = tested on: Mycobacteroides abscessus; assay: Antimicrobial activity against Mycobacterium abscessus isolate MC958 at day 9 preincubated with 0.1 ug/ml for 3 days by broth microdilution method
[33] = tested on: Mycobacteroides abscessus; assay: Antimicrobial activity against Mycobacterium abscessus isolate MC723 at day 9 preincubated with 0.1 ug/ml for 3 days by broth microdilution method; procedure, shortened: as §1
[34] = tested on: Mycobacteroides abscessus; assay: Antimicrobial activity against Mycobacterium abscessus isolate MC958 at day 14 preincubated with 0.1 ug/ml for 3 days by broth microdilution method; procedure, shortened: as §4
[35] = tested on: Mycobacteroides abscessus; assay: Antimicrobial activity against Mycobacterium abscessus isolate MC723 at day 14 preincubated with 0.1 ug/ml for 3 days by broth microdilution method; procedure, shortened: as §1
[36] = tested on: Mycobacteroides abscessus; assay: Antimicrobial activity against Mycobacterium abscessus isolate MAB30 at day 3 by broth microdilution method; details: isolate MAB30, 72 h; procedure, shortened: as §2

Question: Which MIC [1] does the source give for CC[C@H]1OC(=O)[C@H](C)[C@@H](O[C@H]2C[C@@](C)(OC)[C@@H](O)[C@H](C)O2)[C@H](C)[C@@H](O[C@@H]2O[C@H](C)C[C@H](N(C)C)[C@H]2O)[C@](C)(OC)C[C@@H](C)C(=O)[C@H](C)[C@@H](O)[C@]1(C)O [CLARITHROMYCIN] here?
Answer: > 32 mg/L

Question: What about the MIC [2] of the same molecule?
Answer: > 32 mg/L

Question: What about the MIC [3] of the same molecule?
Answer: > 32 mg/L

Question: And the MIC [4]?
Answer: 32 mg/L (≈ 42.8 µM)

Question: And the MIC [5]?
Answer: 2 mg/L (≈ 2.67 µM)

Question: And the MIC [6]?
Answer: ≤ 0.5 mg/L

Question: And the MIC [7]?
Answer: ≤ 0.5 mg/L

Question: And the MIC [8]?
Answer: ≤ 0.5 mg/L

Question: What about the MIC [9] of the same molecule?
Answer: ≤ 0.5 mg/L

Question: And the MIC [10]?
Answer: > 32 mg/L

Question: And the MIC [11]?
Answer: > 32 mg/L

Question: And the MIC [12]?
Answer: > 32 mg/L

Question: And the MIC [13]?
Answer: ≤ 0.5 mg/L

Question: And the MIC [14]?
Answer: ≤ 0.5 mg/L

Question: What about the MIC [15] of the same molecule?
Answer: ≤ 0.5 mg/L

Question: What about the MIC [16] of the same molecule?
Answer: ≤ 0.5 mg/L

Question: What about the MIC [17] of the same molecule?
Answer: ≤ 0.5 mg/L

Question: And the MIC [18]?
Answer: ≤ 0.5 mg/L

Question: What about the MIC [19] of the same molecule?
Answer: ≤ 0.5 mg/L

Question: What about the MIC [20] of the same molecule?
Answer: ≤ 0.5 mg/L

Question: What about the MIC [21] of the same molecule?
Answer: ≤ 0.5 mg/L

Question: And the MIC [22]?
Answer: ≤ 0.5 mg/L

Question: What about the MIC [23] of the same molecule?
Answer: ≤ 0.5 mg/L

Question: And the MIC [24]?
Answer: ≤ 0.5 mg/L

Question: And the MIC [25]?
Answer: > 32 mg/L

Question: What about the MIC [26] of the same molecule?
Answer: > 32 mg/L

Question: What about the MIC [27] of the same molecule?
Answer: > 32 mg/L

Question: And the MIC [28]?
Answer: > 32 mg/L

Question: What about the MIC [29] of the same molecule?
Answer: > 32 mg/L

Question: What about the MIC [30] of the same molecule?
Answer: 4 mg/L (≈ 5.35 µM)

Question: And the MIC [31]?
Answer: > 32 mg/L

Question: What about the MIC [32] of the same molecule?
Answer: > 32 mg/L

Question: And the MIC [33]?
Answer: > 32 mg/L

Question: What about the MIC [34] of the same molecule?
Answer: > 32 mg/L

Question: And the MIC [35]?
Answer: > 32 mg/L

Question: What about the MIC [36] of the same molecule?
Answer: ≤ 0.5 mg/L
